# Screening data: PubChem BioAssay, Broad Institute
# PGC1a acetyl up: raises PGC1a acetylation signal in U2OS cells; 350,000 compounds, 0.21% hits; U2OS PGC1a acetylation AlphaScreen, overnight; activation, % at 15.6 µM;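 active = every replicate reaching activation of at least 50%, whatever the mean replicate activation; inconclusive = replicates that disagree or another doubt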;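 note: hits raise the AlphaScreen acetylation signal above neutral controls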
#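 Incubation: overnight compound treatment, 37 °C. System: U2OS cells transduced with flag-tagged PGC1a and GCN5 acetyltransferase. Detection: AlphaScreen lysate read. Compound: single-point compound dosing.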
# G6PC hep suppr: PGC-1a acetylation activators affecting G6PC expression in hepatocytes; shares compounds with PGC1a acetyl up; primary mouse hepatocytes, G6PC mRNA qPCR, forskolin; G6PC suppression (normalized activity, % of positive control; higher = more suppression), % at 26 µM; 240 tested, under 10 active; AID 743463;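 active = dose curves showing G6PC suppression whose half-maximal dose is at most twice the top valid dose; inconclusive = flat curves with moderate negative activity, or unreliable fits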;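 note: G6PC expression relative to GAPDH housekeeping gene as delta delta Ct; 0% = median of neutral control wells and 100% = median of positive control wells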
# PCK1 hep suppr: PGC-1a acetylation activator altering hepatocyte PCK1 expression; shares compounds with PGC1a acetyl up; primary mouse hepatocytes, PCK1 mRNA qPCR, forskolin-stimulated; 230 tested, under 10 active; PCK1 expression decrease, unspecified at 26 µM;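 active = compounds lowering PCK1 expression whose fitted half-maximal concentration is at most twice the top tested dose; inconclusive = flat fit with moderate opposite-direction effect, or poor fit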;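 note: values are delta delta Ct of PCK1 relative to GAPDH; higher delta delta Ct means lower PCK1 expression so positive values indicate hits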
# Hep PGC-1a down: PGC-1a acetylation activators affecting PGC-1a expression in hepatocytes. max activity (PGC-1a expression decrease), %. 240 tested, under 10 active. primary mouse hepatocytes, PGC-1a mRNA qPCR, forskolin; top dose 26 µM. shares compounds with PGC1a acetyl up;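 active = compound lowering PGC-1a expression with fitted half-maximal concentration at most twice its top tested dose; inconclusive = flat curve with moderate opposite-direction effect, or poor fit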;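 note: 0% = neutral control wells median and 100% = positive control wells median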
# * marks the source's active call; other numbers are inactive results; i = inactive; ? = inconclusive; [ ] = dose if it differs, or a comment. Only a sample is shown.
SMILES,PGC1a acetyl up,others
CC(=O)OC1(C)CC(C)C(=O)C(C(O)CC2CC(=O)NC(=O)C2)C1 (stereo not given),-93,
CCOc1ccc(-c2cc(C)[n+](CCc3ccc(OC)c(OC)c3)c(-c3ccc(OCC)cc3)c2)cc1,230*,
CCn1cc(C(=O)N2CCOCC2)c2ccccc21,-59,
CNC(=O)c1cccn(Cc2ccc(C(F)(F)F)cc2)c1=O,68*,
O=C1/C(=C/c2ccccc2)C[C@@]2(O)[C@H]3Cc4ccc(O)c5c4[C@@]2(CCN3CC2CC2)C1O5 (stereo not given in full),-45,
C[C@@H]1CN([C@H](C)CO)C(=O)c2c(c3ccccc3n2C)-c2ccccc2CO[C@@H]1CN(C)C(=O)Oc1ccccc1,265*,
C=C1C(=O)OC2CC3(C)OC3C3OC3C3=CC(OC3=O)C12 (stereo not given),85*,
N#Cc1ccccc1NC(=O)CN1CC=C(c2ccccc2)CC1,-47,
CC1=CC2OC3CC4OC(=O)C=CC=CC(C(C)O)OCC(O)C(C)CC(=O)OCC2(CC1O)C4(C)C31CO1 (stereo not given),-81,
O=c1c2ccccc2nc(/C=C/c2ccc([N+](=O)[O-])o2)n1-c1ccc(O)cc1,144*,
CC(=O)OCC12CC(OC(=O)CC(C)C)C(C)=CC1OC1C(O)C(OC(C)=O)C2(C)C12CO2 (stereo not given),-74,
C[C@@H]1O[C@@H](O[C@@H]2C=C3CCC4C(CC[C@]5(C)[C@@H](c6ccc(=O)oc6)CC[C@]45O)[C@@]3(C)CC2)[C@H](O)[C@H](O)[C@H]1O (stereo not given in full),-60,
Cn1ncnc2c(=O)n(C)c(=O)nc1-2,-100,
O=C1CN=C(c2ccccc2)c2cc([N+](=O)[O-])ccc2N1,-46,
C[C@@H]1O[C@@H](O[C@@H]2C=C3CC[C@@H]4C(CC[C@]5(C)[C@@H](c6ccc(=O)oc6)CC[C@]45O)[C@@]3(C)CC2)[C@H](O)[C@H](O)[C@H]1O (stereo not given in full),-67,
CC(=O)OC1C(O)C(C)OC(OC2C(OC(=O)C3CCC4C(C3)OC3(CC(OC(=O)/C=C/c5ccccc5)C(C)CO3)C43CO3)OC(C)C(O)C2OC(C)=O)C1O (stereo not given),-78,
Cc1ccc(OC(=O)N(C)C[C@H]2OCc3ccccc3-c3c(n(C)c4ccccc34)C(=O)N([C@@H](C)CO)C[C@H]2C)cc1,82*,G6PC hep suppr=109[23.5 µM];PCK1 hep suppr=84[23.5 µM];Hep PGC-1a down=104
COc1ccc(CCNC2(C#N)CCCCC2)cc1OC,-84,
Cc1cccc(C)c1-n1nnnc1C(c1ccccc1OC(F)(F)F)N1CCC(n2c(=O)[nH]c3ccccc32)CC1 (stereo not given),61*,G6PC hep suppr=i;PCK1 hep suppr=1187;Hep PGC-1a down=136
COc1ccc(C[C@H]2NC[C@H](O)[C@H]2OC(C)=O)cc1,-90,
CC(C)(O)/C=C/C(=O)[C@](C)(O)C1[C@H](O)C[C@@]2(C)C3CC=C4C(C[C@H](O)[C@@H](O)C4(C)C)[C@]3(C)C(=O)C[C@]12C (stereo not given in full),-65,
CCC1(OC(=O)CN)C(=O)OCc2c1cc1n(c2=O)Cc2cc3ccccc3nc2-1 (stereo not given),-43,
C=C1C(=O)O[C@@H]2C[C@@H](C)[C@@H]3C=CC(=O)[C@@]3(C)[C@@H](O)[C@H]12,-47,
COc1ccc(OC(=O)N(C)C[C@H]2OCc3ccccc3-c3c(n(C)c4ccccc34)C(=O)N([C@@H](C)CO)C[C@H]2C)cc1,62*,G6PC hep suppr=13;PCK1 hep suppr=48;Hep PGC-1a down=46
CC1=CC(=C2C(=O)NC(=S)NC2=O)C=C(C(F)(F)F)N1Cc1ccccc1,-88,
SMILES,PGC1a acetyl up,others
C[C@H]1C[C@@H](C)C(=O)[C@@H]([C@H](O)CC2CC(=O)NC(=O)C2)C1,-68,
C[C@H]1CCC/C=C/[C@@H]2C[C@H](O)C[C@H]2[C@H](O)/C=C/C(=O)O1,-69,
C[C@@H]1CN([C@@H](C)CO)C(=O)c2c(c3ccccc3n2C)-c2ccccc2CO[C@@H]1CN(C)C(=O)Oc1ccccc1,?,G6PC hep suppr=488;PCK1 hep suppr=?;Hep PGC-1a down=276
CCn1nc(-c2cccs2)nc2c(=O)n(C)c(=O)nc1-2,-40,
C[C@]12CC[C@H]3[C@@H](CC[C@]4(O)C[C@@H](O)CC[C@]34C=O)[C@@]1(O)CC[C@@H]2C1=CC(=O)OC1,-96,
CC(=O)c1c(C)n(C2CCCCC2)c2ccc(O)cc12,-55,
CCN(CC)c1ccc(N=Cc2c(O)n(-c3ccc(OC)cc3)c(=O)[nH]c2=O)cc1,-46,
CC(=O)OC[C@]12CCC(C)=C[C@H]1O[C@@H]1[C@H](O)[C@@H](OC(C)=O)[C@@]2(C)[C@]12CO2,-86,
CCOCCN1CCC(OC(C)=O)C(C)C1 (stereo not given),-42,
O=C1CN=C(c2ccc[nH]2)c2cc(Cl)ccc2N1,-41,
CC1OC(OC2CC(O)C3(CO)C4C(O)CC5(C)C(C6=CC(=O)OC6)CCC5(O)C4CCC3(O)C2)C(O)C(O)C1O (stereo not given),-81,
CC1=CC(=O)C2=C(C)C[C@H](O)[C@@H]3[C@H](OC(=O)[C@H]3C)[C@@H]12,-53,
C=C1C(=O)O[C@@H]2C[C@@H](C)[C@H]3C=CC(=O)[C@]3(O)C[C@@H]12,79*,
CCOc1ccccc1N=C1SCCCN1C,-97,
COc1ccc(CC2NCC(O)C2OC(C)=O)cc1 (stereo not given),-92,
Oc1ccc2c3c1O[C@H]1[C@@H](O)CC[C@@]4(O)[C@@H](C2)N(CC2CCC2)CC[C@]314,-57,
C[C@@H]1O[C@@H](O[C@H]2C[C@@H](O)[C@]3(CO)[C@H]4[C@H](O)C[C@]5(C)[C@@H](C6=CC(=O)OC6)CC[C@]5(O)[C@@H]4CC[C@]3(O)C2)[C@H](O)[C@H](O)[C@H]1O,-83,
C=C1C(=O)OC2CC3(C)OC3CCC(C)=CC(OC(C)=O)C12 (stereo not given),118*,
CC1=NN(c2ccccc2)C(=O)/C1=C/c1c(O)[nH]c(=O)[nH]c1=O,-49,
COc1ccc(OC(=O)N(C)C[C@H]2OCc3ccccc3-c3c(n(C)c4ccccc34)C(=O)N([C@H](C)CO)C[C@H]2C)cc1,173*,G6PC hep suppr=1;PCK1 hep suppr=9.7;Hep PGC-1a down=49
Cc1ccc(N2C(=O)NC(=O)/C(=C/c3ccoc3)C2=O)cc1,-50,
CC(=O)OC1CC2(O)C3CCC4CC(O)CCC4(C)C3CCC2(C)C1C1=CC(=O)OC1 (stereo not given),-65,
CN1C2CCC1/C(=C/c1ccccn1)C(=O)/C2=C\c1ccccn1,-78,
COc1ccc(-n2c(O)c(C=NCCCn3ccnc3)c(=O)[nH]c2=O)cc1,68*,
CCc1ccc(N2C(=O)NC(=O)/C(=C\C=C\c3ccco3)C2=O)cc1,114*,
